Experimental data from different studies.
Each line is one published result; the experiments were not run side by side.

O=C(Nc1ccc2c(c1)B(O)OC2)c1cccc(OCc2c(Cl)cccc2Cl)c1 has a Papp of 0.91 ×10⁻⁶ cm/s (PAMPA; 200 µM, 5 h, pH 7.4).
COc1ccc(C[C@@H]2NC(=O)[C@@H](CC(C)C)NC(=O)[C@H](C)NC(=O)[C@H](CC(C)C)NC(=O)[C@@H](CC(C)C)NC(=O)[C@H]3CCCN3C2=O)cc1 has a Papp of 19 ×10⁻⁶ cm/s (PAMPA; 10 µM, 7 h).
With O=C1[O][Pt]2([NH][C@@H]3CCCC[C@H]3[NH]2)[O]C1=O (relative stereo) the Papp was 0.448 ×10⁻⁶ cm/s (PAMPA; pH 6.8).
For CN1CCN(C(c2ccc(Cl)cc2)c2ccc(Cl)cc2)CC1, the Papp was 1020 ×10⁻⁶ cm/s (PAMPA).
With N#Cc1ccc(COc2cccc(C(=O)Nc3ccc4c(c3)B(O)OC4)c2)cc1 the Papp was 0.076 ×10⁻⁶ cm/s (PAMPA; 200 µM, 5 h, pH 7.4).
For COCCOCCOCCOCCOc1c(OC)cc2cc(C(=O)N3C[C@@H](CCl)c4c3cc(O)c3[nH]c(C(=O)OC)cc43)[nH]c2c1OC, the Papp was 10 ×10⁻⁶ cm/s (PAMPA; 1 µM, 5 h, pH 7.4).
CNC(=O)[C@@H](NC(=O)c1cc(OCC2(C)COC2)c(C2CC2)cn1)C(C)(C)C gave a Papp of 5.17 ×10⁻⁶ cm/s (PAMPA).
The Papp of COc1ccc(C[C@@H]2NC(=O)[C@@H](CC(C)C)NC(=O)CNC(=O)[C@H](CC(C)C)NC(=O)[C@@H](CC(C)C)NC(=O)[C@H]3CCCN3C2=O)cc1 is reported as 9.1 ×10⁻⁶ cm/s (PAMPA; 10 µM, 7 h).
The Papp of O=S(=O)(Nc1ccc2c(c1)B(O)OC2)c1ccc(Cl)cc1 is reported as 1.7 ×10⁻⁶ cm/s (PAMPA; 200 µM, 5 h, pH 7.4).
CC[C@@H](C)[C@@H]1NC(=O)[C@@H](CC(C)C)NC(=O)CN(C)C(=O)[C@H]([C@H](C)CC)NC(=O)[C@@H](CC(C)C)NC(=O)CN(C)C1=O gave a Papp of 38 ×10⁻⁶ cm/s (PAMPA).
For CC(C)[C@H]1C(=O)N[C@@H](CCCN=C(N)N)C(=O)NCC(=O)N[C@@H](CC(=O)O)C(=O)N[C@H](Cc2ccccc2)C(=O)N1C, the Papp was roughly 0.1 ×10⁻⁶ cm/s (Caco-2).
For O=C(Nc1ccc2c(c1)B(O)OC2)c1cccc(OCc2ccccc2)c1, the Papp was 0.14 ×10⁻⁶ cm/s (PAMPA; 200 µM, 5 h, pH 7.4).
For O=c1cc(-c2ccc(O)cc2)oc2cc(O)cc(O)c12, the Papp was 13.9 ×10⁻⁶ cm/s (PAMPA-BBB; 1 µM, 18 h).
Cn1c(=O)c2c(ncn2C)n(C)c1=O has a Papp of 11.7 ×10⁻⁶ cm/s (PAMPA; 200 µM, 5 h, pH 7.4).
For Cc1nonc1Cn1nnc2c(N3CC[C@H](O)C3)nc(C(C)(C)C)nc21, the Papp was 2.2 ×10⁻⁶ cm/s (PAMPA).
